An excerpt weighted towards active compounds, which were near 8.4% of everything screened.
Cav3 T inh = Cav3.2 calcium influx blockers – cell-based, Fluo-4 calcium fluorescence, FDSS, MLSMR library, primary screen. Voltage-dependent T-type calcium channel subunit alpha-1H (Homo sapiens), O95180. Cav3.2-expressing cells; active compounds read low. B-score at 10 µM. 4% of 100,000 active;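 active = single-dose well whose peak fluorescence ratio is a statistical outlier from its plate by either plate-standardised score or position-corrected B-score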
Ecoli WT expand = growth inhibitors of wild-type E. coli, primary screen, strain BW25113, expanded library, OD600; 0.15% of 98,000 active; OD600 absorbance; growth inhibition, % at 100 µM;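 active = growth inhibition above about 50% at one test dose, limit read from the data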;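 also: growth measured after 20 h incubation at 37 °C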
PostGolgi yeast = phenotypic screen on post-Golgi transport, primary screen | post-Golgi transport phenotypic cell assay | inhibition, % at 10 µM | 0.9% of 98,000 active | AID 739, 2007;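 also: yeast cells grown in 1536-well plates; yeast grown about 18 h at 30C before absorbance read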
Ecoli tolC = growth inhibitors of E. coli tolC mutant, primary screen, strain BW25113 ΔtolC::kan, 384-well | OD615 | growth inhibition, % at 10 µM (by protocol) | 2.2% of 65,000 active | AID 573, 2007;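 active = growth inhibition at or above a cutoff equal to the mean over every tested compound plus 3 SD, cut at about 60% in these data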;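 also: growth measured after 20 h incubation at 37 °C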
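Signal: optical density read at 615 nm; Assay system: E. coli ΔtolC::kan strain BW25113; Times: 20 h incubation with compound, 37 °C; Dosing: 10 µM final, single dose.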
PostGolgi ctrl = growth inhibition of yeast control strain, primary screen, counter-screen for post-Golgi transport modulator project. efflux-deficient yeast background strain, growth absorbance A615, 16 h. inhibition, % at 10 µM. 5% of 98,000 active. AID 738, 2007
* marks the source's active call; other numbers are inactive results; · = no result shown. Rule as the data show it, unless noted: active = inhibition above about 30%; inactive = the rest.

SMILES	Cav3 T inh	Ecoli WT expand	PostGolgi yeast	Ecoli tolC	PostGolgi ctrl
CC(C)c1ccc(-c2nnn(Cc3nc4ccccc4s3)n2)cc1	·	-15	2	80*	16
O=c1cc(O)nc(SCc2ccc(Cl)cc2)[nH]1	-6.9*	5	2	52	2
CC(=O)OC1COC(OC2C(O)C(C)OC(OC3C(OC4CCC5(C)C(CCC6(C)C5CC=C5C7CC(C)(C)CCC7(C(=O)O)CCC56C)C4(C)CO)OCC(O)C3O)C2O)C(O)C1OC(C)=O (stereo not drawn)	-5*	·	·	·	·
Cn1c(SCc2nnc(-c3ccccc3Br)o2)nc2sc3c(c2c1=O)CCC3	-1.8	-14	-9	24	45*
CC(C)C(NC(=O)CN1C(=O)c2ccccc2S1(=O)=O)C(C)C	0.86	2	-2	3	31*
Cc1cccc(NCc2nc3ccccc3n2Cc2ccccc2)c1	·	-9	54*	·	66*
O=C1C(NS(=O)(=O)c2cccs2)=C(N2CCN(c3ccccc3)CC2)C(=O)c2ccccc21	1	-4	17	·	57*
O=C1CN(c2ccc(Cl)cc2)C(=O)CN1NC(=S)Nc1ccc(Cl)cc1	0.24	-7	3	·	8
CCOC(=O)CN1C(=O)S/C(=C/c2ccc(N3CCCCC3)o2)C1=O	-1.1	-4	1	·	4
O=C(NCC(c1cccnc1)N1CCN(c2ccccc2F)CC1)c1ccccc1 (stereo not drawn)	-0.27	5	10	3	3
O=C(CN(c1ccc(F)cc1)S(=O)(=O)c1ccc2c(c1)OCCO2)NCC1CCCO1 (stereo not drawn)	0.53	1	-5	-2	33*
COc1cccc(-c2nnc3sc(-c4ccc(C)cc4)nn23)c1	·	-9	3	3	3
Cc1cc(NC(=O)CCCS(=O)(=O)c2nc(-c3cccs3)cc(C(F)(F)F)n2)no1	1.5	-1	13	4	35*
COc1ccc(NC(=O)CNCCC2=CCCCC2)cc1	-0.35	12	14	8	17
CCc1cc(C(c2cccc(OC)c2)N2CCOCC2)c(NC(=O)c2ccccc2)s1 (stereo not drawn)	-5	-10	9	·	18
Cc1cc2ncn(CCOc3ccccc3C#N)c2cc1C	-0.53	13	14	34	23
CCOC(=O)Cc1csc(NS(=O)(=O)c2ccccc2)n1	2.3	7	8	·	2
CN(Cc1ccc(-n2cccn2)cc1)C(=O)c1cnn2c1NC(c1ccco1)CC2C(F)(F)F (stereo not drawn)	-7.6*	-3	3	60	13
CC(=O)N1N=C(c2cccc([N+](=O)[O-])c2)OC1c1ccc(Cl)cc1Cl (stereo not drawn)	-3.1	-11	10	·	34*
COc1ccc(-c2cc(C3CC3)nc3sc(C#N)c(N)c23)cc1	0.29	-5	6	·	63*
Cc1ncc(N=Nc2ccccc2)c(-c2ccccc2)n1	·	3	5	·	4
C/C(=N\OC(=O)c1ccc(Cl)cc1)c1sc(-c2ccccc2)nc1C	·	-28	0	·	4
COc1cnc(SCc2c(Cl)cccc2Cl)nc1Cl	-0.99	-8	17	·	34*
Cc1ccc(C)c(Cn2c(CO)nc3ccccc32)c1	-6.4*	4	1	19	-7
O=C(OCc1nc2ccccc2s1)c1cnccn1	-0.065	5	0	-6	-9
SMILES	Cav3 T inh	Ecoli WT expand	PostGolgi yeast	Ecoli tolC	PostGolgi ctrl
COc1ccc(C2OC(=O)c3ccccc3S2)cc1 (stereo not drawn)	-0.94	10	-12	8	-3
CCn1c(CC(=O)Nc2cccc(Cl)c2Cl)nnc1SCCOc1ccc(OC)cc1	-0.029	3	14	·	18
O=C1CCCc2c1cc(-c1ccccc1)n2-c1ccccc1	-0.95	-1	-5	·	51*
O=C(CCN1CCCCC1)c1ccccc1	0.59	1	2	·	5
CCC(NS(=O)(=O)c1ccc(C)cc1)C(=O)Nc1ccc(NC(C)=O)cc1 (stereo not drawn)	-0.17	1	-7	-11	16
COC(=O)c1nn(-c2ccc3c(c2)OCO3)cc1O	-0.048	8	4	·	37*
COc1ccc(C2/C=C\CN(C(=O)c3ccccc3)[C@H](Cc3ccccc3)C(=O)N2Cc2ccc(F)cc2)cc1 (stereo partly drawn)	-2.3	·	·	·	·
Cc1ccc(Cl)cc1N1CCN(C(=O)C2(S(=O)(=O)c3ccc(Cl)cc3)CC2)CC1	-6.1*	-5	-4	·	40*
COc1ccc(CCC(=O)NCCc2cn3c(C)csc3n2)cc1	-0.45	-4	-2	10	7
O=C1N2c3ccccc3CCc3cccc(c32)C1(O)C(F)(F)F (stereo not drawn)	-5.6*	6	1	32	50*
Cc1nc(SC2CCOC2=O)c2c(C)c(C)sc2n1 (stereo not drawn)	0.021	-5	9	·	36*
CCC(=O)NC(=S)N1CCN(c2ccc([N+](=O)[O-])cc2Cl)CC1	0.86	1	6	·	-3
N#Cc1c(C(F)(F)F)cc(-c2ccco2)nc1SCc1ccncc1	-0.96	-13	0	39	49*
COc1cccc(OCCOc2c(OC)cccc2OC)c1	0.31	2	-4	-3	7
CCOc1ccc(N2C(=O)CC(n3ccc(C)n3)C2=O)cc1 (stereo not drawn)	0.78	·	·	·	·
Oc1ccc(-c2[nH]nc(-c3ccccc3)c2-c2nc3ccccc3[nH]2)cc1	-5.5*	-7	0	·	10
O=C(N1CCN(c2cccc(Cl)c2)CC1)C1(S(=O)(=O)c2ccc(Cl)cc2)CC1	-4.7*	-7	80*	·	90*
CCC(c1nnnn1C1CCCCC1)N(Cc1ccco1)Cc1cc2ccc(OC)cc2[nH]c1=O (stereo not drawn)	-0.68	-8	5	68*	23
COc1ccc(OC)c(-c2cc(C3CCN(c4ncccc4[N+](=O)[O-])CC3)[nH]n2)c1	-2.7	-10	-9	·	16
CC1CCc2nn(CC(=O)N3CCN(C(=O)c4ccco4)CC3)cc2C1 (stereo not drawn)	0.65	4	5	-9	8
COCCn1nnnc1C(C(C)C)N(Cc1cccnc1)Cc1cc2cc(OC)ccc2[nH]c1=O (stereo not drawn)	·	8	5	-5	-2
CC1CCN(CC(O)COC2CCC(C(C)(C)C)CC2)CC1 (stereo not drawn)	-0.43	18	97*	35	98*
COn1c(SCC(N)=O)nc2ccccc2c1=O	0.54	3	22	-6	2
Cc1ccc(S(=O)(=O)Nc2nc(C)c(NC(=O)Nc3ccc(Cl)cc3Cl)s2)cc1	-3.2	-2	5	·	41*
CCCCCCN1C2=NCCN2c2ccccc21	-0.086	17	32*	·	5
CC1CCCCN1C(=O)CSc1nc(C2CC2)nc2c1cnn2-c1ccccc1 (stereo not drawn)	-2.6	2	18	67*	27
CCOC(=O)CSc1nc2cc3c(cc2cc1CC)OCCO3	-4.6*	·	·	·	·
Cc1nn(Cc2ccc(C(=O)Nc3nccs3)cc2)c(C)c1Cl	·	-2	17	20	-4
COc1ccc(C2Nc3ccccc3C(=O)N2Cc2ccco2)cc1COc1ccc(NC(C)=O)cc1 (stereo not drawn)	-0.061	-14	27	23	22
Brc1ccc(CSc2nnc(-c3ccccn3)n2Cc2ccco2)cc1	-5.1*	-10	3	98*	33*

Bioassay records as filed in PubChem.
